In ChEMBL document CHEMBL5724801, “EUbOPEN Chemogenomics Library - Multiplex” (2024):
“And” between values parts separate entries of the source, which are not always exact repeats. Equal entries are not always repeated.

Test system: Fibroblast
Assay: Multiplex assay against human fibroblast
Assay type: toxicity, cell-based
Outline: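 With compound added, live cells were imaged on a CQ1 microscope at 37°C and 5% CO2; staining with Hoechst33342, BioTracker Green Microtubule Cytoskeleton Dye, MitoTracker Red and Annexin V Alexa Fluor 680 had been done at seeding. The CellPathfinder machine-learning gating scheme split cells into Hoechst high-intensity objects or normal cells, normal cells into healthy, pyknosed or fragmented nuclei, and pyknosed cells into mitotic or apoptotic. The tubulin, mitochondrial-mass and membrane-permeability phenotypes are per cents of healthy-nucleus cells.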

[1] = 12 h, 1 µM, compound concentration 1 uM
[2] = 12 h, 10 µM, compound concentration 10 uM
[3] = 24 h, 1 µM, compound concentration 1 uM
[4] = 24 h, 10 µM, compound concentration 10 uM
[5] = 48 h, 1 µM, compound concentration 1 uM
[6] = 48 h, 10 µM, compound concentration 10 uM

## CN1C[C@H](C(=O)N[C@]2(C)O[C@@]3(O)[C@@H]4CCCN4C(=O)[C@H](Cc4ccccc4)N3C2=O)C[C@@H]2c3cccc4[nH]cc(c34)C[C@H]21.CS(=O)(=O)O [DIHYDROERGOTAMINE MESYLATE]
[1]
  Population Apoptotic (%): 25% and 47%
  Population Fragmented Nuclei (%): 13% and 32%
  Population Healthy Nuclei (%): 70% and 51%
  Population Hoechst High Intensity Objects (%): 1% and 7%
  Population Membrane Permeable-Phenotype (%): 1% and 6%
  Population Mitochondria Different-Phenotype (%): 1% and 5%
  Population Mitotic Cells (%): 75% and 52%
  Population Normal (%): 98% and 92%
  Population Pyknosed Nuclei (%): 16%
  Population Tubulin-Different-Phenotype (%): 23% and 31%
  Total Cell Count: 127 and 155
[2]
  Population Apoptotic (%): 57% and 31%
  Population Fragmented Nuclei (%): 27% and 33%
  Population Healthy Nuclei (%): 65% and 45%
  Population Hoechst High Intensity Objects (%): 0% and 8%
  Population Membrane Permeable-Phenotype (%): 0% and 2%
  Population Mitochondria Different-Phenotype (%): 5% and 0%
  Population Mitotic Cells (%): 42% and 68%
  Population Normal (%): 100% and 91%
  Population Pyknosed Nuclei (%): 7% and 21%
  Total Cell Count: 92 and 114
[3]
  Population Apoptotic (%): 38% and 47%
  Population Fragmented Nuclei (%): 14% and 30%
  Population Healthy Nuclei (%): 75% and 56%
  Population Hoechst High Intensity Objects (%): 1% and 4%
  Population Membrane Permeable-Phenotype (%): 0% and 7%
  Population Mitochondria Different-Phenotype (%): 0% and 3%
  Population Mitotic Cells (%): 61% and 52%
  Population Normal (%): 98% and 95%
  Population Pyknosed Nuclei (%): 10% and 13%
  Population Tubulin-Different-Phenotype (%): 18% and 50%
  Total Cell Count: 130 and 149
[4]
  Population Apoptotic (%): 55% and 31%
  Population Fragmented Nuclei (%): 17% and 35%
  Population Healthy Nuclei (%): 72% and 43%
  Population Hoechst High Intensity Objects (%): 1% and 5%
  Population Membrane Permeable-Phenotype (%): 0% and 6%
  Population Mitochondria Different-Phenotype (%): 1% and 0%
  Population Mitotic Cells (%): 44% and 68%
  Population Normal (%): 98% and 94%
  Population Pyknosed Nuclei (%): 10% and 20%
  Total Cell Count: 89 and 113
[5]
  Population Apoptotic (%): 57% and 53%
  Population Fragmented Nuclei (%): 20% and 38%
  Population Healthy Nuclei (%): 68% and 50%
  Population Hoechst High Intensity Objects (%): 1% and 5%
  Population Membrane Permeable-Phenotype (%): 0% and 6%
  Population Mitochondria Different-Phenotype (%): 2% and 6%
  Population Mitotic Cells (%): 42% and 46%
  Population Normal (%): 98% and 94%
  Population Pyknosed Nuclei (%): 10% and 11%
  Population Tubulin-Different-Phenotype (%): 30% and 48%
  Total Cell Count: 134 and 139
[6]
  Population Apoptotic (%): 63% and 76%
  Population Fragmented Nuclei (%): 21% and 44%
  Population Healthy Nuclei (%): 65% and 44%
  Population Hoechst High Intensity Objects (%): 3%
  Population Membrane Permeable-Phenotype (%): 1% and 11%
  Population Mitochondria Different-Phenotype (%): 3% and 5%
  Population Mitotic Cells (%): 36% and 23%
  Population Normal (%): 96%
  Population Pyknosed Nuclei (%): 12% and 10%
  Population Tubulin-Different-Phenotype (%): 20% and 55%
  Total Cell Count: 91 and 126
